This note sets out measurements from ChEMBL document CHEMBL4261490, “Exploring the links between peptoid antibacterial activity and toxicity” (Medchemcomm, 2017).

Converted amounts (≈) assume the structure as drawn. Square brackets hold non-standard residues; d marks the D form. Peptide text beside a SMILES is read from it. Gly(Nα-4-Cl-benzyl) = O=C(O)CNCc1ccc(Cl)cc1; Gly(N-(CH2)6NH2) = NCCCCCCNCC(=O)O; Gly(N-2-aminoethyl) = NCCNCC(=O)O; Nspe = C[C@H](NCC(=O)O)c1ccccc1; NhArg = N=C(N)NCCCCNCC(=O)O; NPentylGly = CCCCCNCC(=O)O; Nphe = O=C(O)CNCc1ccccc1; Nlys = NCCCCNCC(=O)O Where only a bound is given, the exact number is not on record here.

The nature of data set [1]: Selectivity index, ratio of ED50 for human HaCaT cells to MIC for Pseudomonas aeruginosa PAO1 ATCC 15692. As to conditions: read-out: Selectivity Index. It is filed as toxicity.
In data set [2] the test system is Pseudomonas aeruginosa. Nature of the data set: Antibacterial activity against Pseudomonas aeruginosa PAO1 ATCC 15692 incubated for 16 hrs under shaking condition. It counts as functional. As to conditions: PAO1 ATCC 15692, 16 h. A digest of the protocol:
(§1)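 Broth microdilution (Andrews method) in Iso-sensitest broth. Overnight cultures are adjusted to A650 0.07 (0.5 McFarland) and diluted ten-fold. Compounds come from 5 mM DMSO stocks, 2-fold serially diluted, final 2–100 μM in a 1:1 inoculum:compound mix. Incubation is 37 °C for 16 h with shaking. MIC is the lowest concentration giving complete growth inhibition, read by absorbance; triplicate.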

The test system of data set [3] is Escherichia coli. In words: Antibacterial activity against Escherichia coli K-12 W3110 ATCC 27325 incubated for 16 hrs under shaking condition. It is filed as functional. As to conditions: K-12 substr. W3110 ATCC 27325, 16 h. A digest of the protocol: as §1
The nature of data set [4]: Selectivity index, ratio of ED50 for human HaCaT cells to MIC for Staphylococcus aureus 3R7089 strain Oxford/ATCC 9144. It counts as toxicity. As to conditions: read-out: Selectivity Index.
Data set [5] in a line: Selectivity index, ratio of ED50 for human HepG2 cells to MIC for Staphylococcus epidermidis clinical isolate. It is filed as toxicity. As to conditions: read-out: Selectivity Index.
A short description of data set [6]: Cytotoxicity against human HepG2 cells assessed as reduction in cell viability pretreated for 1 hr followed by DMEM addition measured after 24 hrs by alamar blue assay. It counts as cell-based. Particulars: read-out: ED50. A digest of the protocol:
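HepG2 cells are kept in DMEM high glucose with 10% heat-inactivated FBS and 1% P/S at 37 °C, 5% CO2, and seeded at 2x10^4 cells/well one day ahead. They are exposed to compounds (100 to 3 µM, from 5 mM DMSO stocks) in 50 µL for 1 h. Medium is then added and cells incubated 24 h. alamarBlue is read after 2 h (Ex 560/Em 600). Triplicate on ≥2 occasions; ED50 from dose-response; DMSO negative control.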
Background: Resazurin is reduced to fluorescent resorufin, in cell work by metabolically active cells.

Data set [7] is described as follows: Selectivity index, ratio of ED50 for human HepG2 cells to MIC for Escherichia coli K-12 W3110 ATCC 27325. It is filed as toxicity. As to conditions: read-out: Selectivity Index.
The nature of data set [8]: Selectivity index, ratio of ED50 for human HaCaT cells to MIC for Staphylococcus epidermidis clinical isolate. It is filed as toxicity. As to conditions: read-out: Selectivity Index.
Data set [9] can be described thus: Selectivity index, ratio of ED50 for human HepG2 cells to MIC for Staphylococcus aureus 3R7089 strain Oxford/ATCC 9144. It counts as toxicity. As to conditions: read-out: Selectivity Index.
The nature of data set [10]: Selectivity index, ratio of ED50 for human HepG2 cells to MIC for Pseudomonas aeruginosa PAO1 ATCC 15692. It is filed as toxicity. As to conditions: read-out: Selectivity Index.
The nature of data set [11]: Selectivity index, ratio of ED50 for human HaCaT cells to MIC for Escherichia coli K-12 W3110 ATCC 27325. As to conditions: read-out: Selectivity Index. It counts as toxicity.
Data set [12] in a line: Cytotoxicity against human HaCaT cells assessed as reduction in cell viability pretreated for 1 hr followed by DMEM addition measured after 24 hrs by alamar blue assay. Particulars: read-out: ED50. It is filed as cell-based. A digest of the protocol: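 HaCaT keratinocytes are grown in DMEM high glucose with 10% FBS and 1% P/S and seeded at 2x10^4 cells/well 24 h before treatment. Compound dilution series run 2–100 µM (5 mM DMSO stocks) in 50 µL for 1 h, then medium is added for 24 h at 37 °C, 5% CO2. alamarBlue is read after 1 h (Ex 540/Em 620). Triplicate, ≥2 occasions; ED50 from dose-response; amphotericin B positive control.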

The subject of data set [13] is Staphylococcus aureus. In words: Antibacterial activity against Staphylococcus aureus 3R7089 strain Oxford/ATCC 9144 incubated for 16 hrs under shaking condition. It is filed as functional. Particulars: 3R7089 strain Oxford/ATCC 9144, 16 h. A digest of the protocol: as §1
Data set [14] relates to Staphylococcus epidermidis. Nature of the data set: Antibacterial activity against Staphylococcus epidermidis clinical isolate incubated for 16 hrs under shaking condition. It counts as functional. A digest of the protocol: as §1

A word on the MIC: it is the lowest concentration that inhibits growth of the organism. In the case of `COc1ccc(CN(CC(N)=O)C(=O)CN(Cc2ccc(OC)cc2)C(=O)CN(CCCCN)C(=O)CN(Cc2ccc(OC)cc2)C(=O)CN(Cc2ccc(OC)cc2)C(=O)CN(CCCCN)C(=O)CN(Cc2ccc(OC)cc2)C(=O)CN(Cc2ccc(OC)cc2)C(=O)CN(CCCCN)C(=O)CN(Cc2ccc(OC)cc2)C(=O)CN(Cc2ccc(OC)cc2)C(=O)CNCCCCN)cc1`, the selectivity ratio in [1] amounted to 0; in data set [4], 14; in [5], 50; in data set [7] it was 1; in [8], 21; in [9] it was 33. The selectivity ratio in [10] came out at 1; in [11], 0. Further, the minimum inhibitory concentration (MIC) in data set [2] and in [3] was over 100 µM throughout. Also, the CC50 at 24 h in data set [6] was over 100 µM.
For the compound `C[C@@H](c1ccccc1)N(CC(N)=O)C(=O)CN(C(=O)CN(CCN)C(=O)CN(C(=O)CN(C(=O)CN(CCN)C(=O)CN(C(=O)CN(C(=O)CN(CCN)C(=O)CN(C(=O)CN(C(=O)CNCCN)[C@@H](C)c1ccccc1)[C@@H](C)c1ccccc1)[C@@H](C)c1ccccc1)[C@@H](C)c1ccccc1)[C@@H](C)c1ccccc1)[C@@H](C)c1ccccc1)[C@@H](C)c1ccccc1` (H-[Gly(N-2-aminoethyl)][Nspe][Nspe][Gly(N-2-aminoethyl)][Nspe][Nspe][Gly(N-2-aminoethyl)][Nspe][Nspe][Gly(N-2-aminoethyl)][Nspe][Nspe]-NH2), the selectivity ratio came to 1 in data set [1]; 13 in [4]; 21 in data set [5]; 13 in data set [8]; 21 in data set [9]; 1 in [10]. In data set [3], this compound returned an MIC of over 100 µM.
For the compound `NCCCCCCNCC(=O)N(CC(=O)N(CC(=O)N(CCCCCCN)CC(=O)N(CC(=O)N(CC(=O)N(CCCCCCN)CC(=O)N(CC(=O)N(CC(N)=O)Cc1ccccc1)Cc1ccccc1)Cc1ccccc1)Cc1ccccc1)Cc1ccccc1)Cc1ccccc1` (H-[Gly(N-(CH2)6NH2)][Nphe][Nphe][Gly(N-(CH2)6NH2)][Nphe][Nphe][Gly(N-(CH2)6NH2)][Nphe][Nphe]-NH2), the selectivity ratio in data set [1] came out at 1; in [4], 17; in data set [5], 33; in [7], 2; in data set [8], 33; in data set [9], 17. The selectivity ratio in data set [10] stood at 1; in data set [11] it was 2. Also, the CC50 at 24 h in data set [12] and in data set [6] was over 100 µM throughout. Moreover, the figures for the MIC in [2], in [13] and in [14] were over 100 µM, 6 µM (≈ 8.21 µg/mL) and 3 µM (≈ 4.11 µg/mL), respectively.
Consider `NCCCCCCNCC(=O)N(CC(=O)N(CC(=O)N(CCCCCCN)CC(=O)N(CC(=O)N(CC(=O)N(CCCCCCN)CC(=O)N(CC(=O)N(CC(=O)N(CCCCCCN)CC(=O)N(CC(=O)N(CC(N)=O)Cc1ccccc1)Cc1ccccc1)Cc1ccccc1)Cc1ccccc1)Cc1ccccc1)Cc1ccccc1)Cc1ccccc1)Cc1ccccc1` (H-[Gly(N-(CH2)6NH2)][Nphe][Nphe][Gly(N-(CH2)6NH2)][Nphe][Nphe][Gly(N-(CH2)6NH2)][Nphe][Nphe][Gly(N-(CH2)6NH2)][Nphe][Nphe]-NH2), for which the selectivity ratio in [1] was determined as 1; in data set [4] it was 50; in data set [5] it was 17; in data set [7], 8; in [8], 17; in data set [9], 50. Moreover, the selectivity ratio came to 1 in data set [10] and 8 in data set [11]. The CC50 at 24 h in data set [12] and in data set [6] was over 100 µM in each case. For the same compound, the MIC in data set [2] is over 100 µM; in data set [13], 2 µM (≈ 3.64 µg/mL); in [14] it was 6 µM (≈ 10.9 µg/mL).
Turning to `C[C@@H](c1ccccc1)N(CC(N)=O)C(=O)CN(C(=O)CN(CCCCCCN)C(=O)CN(C(=O)CN(C(=O)CN(CCCCCCN)C(=O)CN(C(=O)CN(C(=O)CNCCCCCCN)[C@@H](C)c1ccccc1)[C@@H](C)c1ccccc1)[C@@H](C)c1ccccc1)[C@@H](C)c1ccccc1)[C@@H](C)c1ccccc1` (H-[Gly(N-(CH2)6NH2)][Nspe][Nspe][Gly(N-(CH2)6NH2)][Nspe][Nspe][Gly(N-(CH2)6NH2)][Nspe][Nspe]-NH2), the selectivity ratio turned out to be 1 in [1]; 33 in [4]; 50 in data set [5]; 4 in [7]; 50 in data set [8]; 33 in [9]. Besides, the selectivity ratio in data set [10] came to 1; in [11], 4. The CC50 at 24 h in data set [12] and in data set [6] was over 100 µM each time. In addition, the MIC was over 100 µM in [2], 3 µM (≈ 4.36 µg/mL) in data set [13] and 2 µM (≈ 2.91 µg/mL) in data set [14].
As to `CCCCCNCC(=O)N(CC(=O)N(CC(=O)N(CCCCNC(=N)N)CC(=O)N(CC(=O)N(CC(=O)N(CCCCC)CC(=O)N(CC(=O)N(CC(=O)N(CCCCNC(=N)N)CC(=O)N(CC(=O)N(CC(N)=O)[C@@H](C)c1ccccc1)[C@@H](C)c1ccccc1)[C@@H](C)c1ccccc1)[C@@H](C)c1ccccc1)[C@@H](C)c1ccccc1)[C@@H](C)c1ccccc1)[C@@H](C)c1ccccc1)[C@@H](C)c1ccccc1` (H-[NPentylGly][Nspe][Nspe][NhArg][Nspe][Nspe][NPentylGly][Nspe][Nspe][NhArg][Nspe][Nspe]-NH2), the MIC in data set [2] and in data set [3] was over 100 µM each time. The selectivity ratio in data set [4] amounted to 10; in data set [5], 4; in data set [8] it was 5; in data set [9], 8.
Turning to `NCCCCNCC(=O)N(CC(=O)N(CC(=O)N(CCCCN)CC(=O)N(CC(=O)N(CC(=O)N(CCCCN)CC(=O)N(CC(=O)N(CC(=O)N(CCCCN)CC(=O)N(CC(=O)N(CC(N)=O)Cc1ccc(Cl)cc1)Cc1ccc(Cl)cc1)Cc1ccc(Cl)cc1)Cc1ccc(Cl)cc1)Cc1ccc(Cl)cc1)Cc1ccc(Cl)cc1)Cc1ccc(Cl)cc1)Cc1ccc(Cl)cc1` (H-[Nlys][Gly(Nα-4-Cl-benzyl)][Gly(Nα-4-Cl-benzyl)][Nlys][Gly(Nα-4-Cl-benzyl)][Gly(Nα-4-Cl-benzyl)][Nlys][Gly(Nα-4-Cl-benzyl)][Gly(Nα-4-Cl-benzyl)][Nlys][Gly(Nα-4-Cl-benzyl)][Gly(Nα-4-Cl-benzyl)]-NH2), the MIC in data set [2] and in data set [3] was over 100 µM in each case. In addition, the selectivity ratio came to 1 in data set [4], 4 in data set [5], 3 in data set [8] and 1 in [9].
With `C[C@@H](c1ccccc1)N(CC(N)=O)C(=O)CN(C(=O)CN(CCCCN)C(=O)CN(C(=O)CN(C(=O)CNCCCCN)[C@@H](C)c1ccccc1)[C@@H](C)c1ccccc1)[C@@H](C)c1ccccc1` (H-[Nlys][Nspe][Nspe][Nlys][Nspe][Nspe]-NH2), the selectivity ratio in [1] came to 1; in data set [4], 1; in data set [5] it was 4; in data set [7], 1; in [8], 4; in [9] it was 1. For the same compound, the selectivity ratio in data set [10] and in data set [11] was 1 in each case. The CC50 at 24 h in data set [12] and in [6] was over 100 µM each time. Moreover, the MIC in data set [2], in data set [3] and in data set [13] was over 100 µM throughout.
Consider `CCCCCNCC(=O)N(CC(=O)N(CC(=O)N(CCCCN)CC(=O)N(CC(=O)N(CC(=O)N(CCCCN)CC(=O)N(CC(=O)N(CC(=O)N(CCCCN)CC(=O)N(CC(=O)N(CC(N)=O)[C@@H](C)c1ccccc1)[C@@H](C)c1ccccc1)C(C)c1ccccc1)[C@@H](C)c1ccccc1)[C@@H](C)c1ccccc1)[C@@H](C)c1ccccc1)C(C)c1ccccc1)[C@@H](C)c1ccccc1` (single isomer, unassigned), for which the CC50 at 24 h in [12] was 12 µM; in [6], 15 µM. The MIC in data set [3] stood at 50 µM (≈ 90.9 µg/mL); in data set [13], 2 µM (≈ 3.64 µg/mL). In addition, the selectivity ratio came out at 6 in data set [4], 8 in [5], 6 in data set [8] and 8 in data set [9].
